From ChEMBL document CHEMBL1177722, “Computer-aided identification of Trypanosoma brucei uridine diphosphate galactose 4'-epimerase inhibitors: toward the development of novel therapies for African sleeping sickness” (J Med Chem, 2010)

Legend:
[1] = target: T1, UDP-galactose 4-epimerase (Trypanosoma brucei, UniProt Q8T8E9); test: Inhibition of hexahistidine-tagged Trypanosoma brucei UDP-galactose-4'epimerase expressed in Escherichia coli
T1 sequence (Q8T8E9 whole entry): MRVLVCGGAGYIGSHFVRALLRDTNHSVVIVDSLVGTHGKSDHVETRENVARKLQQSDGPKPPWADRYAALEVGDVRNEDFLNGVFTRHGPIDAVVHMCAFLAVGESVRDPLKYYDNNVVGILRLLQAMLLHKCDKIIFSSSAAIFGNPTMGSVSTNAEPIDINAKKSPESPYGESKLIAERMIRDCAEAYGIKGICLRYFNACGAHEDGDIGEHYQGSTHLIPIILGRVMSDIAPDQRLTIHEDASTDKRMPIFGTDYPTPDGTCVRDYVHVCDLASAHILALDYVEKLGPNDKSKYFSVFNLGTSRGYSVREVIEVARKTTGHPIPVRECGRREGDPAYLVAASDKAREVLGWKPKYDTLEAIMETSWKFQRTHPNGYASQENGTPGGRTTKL
Outline: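 Recombinant enzyme reacted with 100 μM UDP-Gal and 100 μM β-NAD+ (5 μg/mL enzyme, 1 mM Tris pH 7.6, 1% DMSO), with or without inhibitor (0.03-100 μM), at 37 °C for 30 min. Quenched with NaOH. UDP-Gal to UDP-Glc conversion followed by HPAEC, detection at 260 nm. IC50 from a four-parameter fit over three independent experiments.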

Trypanosoma brucei = test: Antitrypanosomal activity against Trypanosoma brucei after 3 days by alamar blue assay; assay type: functional, organism-based; conditions: 72 h
Outline: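 Cultured T. brucei seeded at 1 × 10^4 cells/ml in 384-well format, incubated with or without inhibitor (100 μM to 30 nM) for three days; viable cells then counted by Alamar Blue read-out; EC50 derived from the dose series.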

MRC5 = test: Cytotoxicity against human MRC5 cells after 3 days by alamar blue assay; assay type: cell-based; conditions: MRC5, 72 h
Outline: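 Cultured human MRC5 cells at 1 × 10^4 cells/ml in 384-well format, incubated with or without inhibitor over 100 μM to 30 nM for three days. Viable cell number then counted by Alamar blue.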

Row | Structure (SMILES) | IC50 [1] [µM] | EC50 (Trypanosoma brucei) [µM] | EC50 (MRC5) [µM]
1 | COC1C(OC(=O)c2ccc(C)[nH]2)C(O)C(Oc2ccc3c(O)c(NC(=O)c4ccc(O)c(CC=C(C)C)c4)c(=O)oc3c2Cl)OC1(C)C (centres undefined) | 5 | 4.4 | > 50
2 | O=C(O)c1ccccc1-c1ccccc1C(=O)Nc1ccc2c(c1)Cc1cc(NC(=O)c3ccccc3-c3ccccc3C(=O)O)ccc1-2 | 0.9 | > 50 | > 50
3 | O=C(O)c1ccccc1-c1ccccc1C(=O)Nc1ccc2c(c1)C(O)c1ccccc1-2 (centres undefined) | 6.8 | > 50 | > 50
4 | O=C(O)c1cc(Cl)ccc1-c1ccc(Cl)cc1C(=O)NC1=CC2=C(CC1)c1c(Cl)cc(Cl)cc1C2 | 1.8 | > 50 | 35.2
5 | O=C(O)c1ccccc1-c1ccccc1C(=O)Nc1ccc2c(c1)nc(O)c1ccccc12 | 3.6 | > 50 | > 50
6 | CCn1c2ccccc2c2cc(NC(=O)c3ccccc3-c3ccccc3C(=O)O)ccc21 | 5.6 | > 50 | > 50
7 | O=C(O)c1ccccc1-c1ccccc1C(=O)Nc1ccc2c(c1)Cc1ccccc1-2 | 4.6 | > 50 | > 50
8 | O=C(O)c1ccccc1-c1ccccc1C(=O)Nc1ccc2c(c1)C(=O)c1ccccc1-2 | 2.8 | > 50 | > 50
9 | O=C(O)c1ccccc1-c1ccccc1C(=O)Nc1ccc2c(c1)oc(=O)c1ccccc12 | 3.2 | – | > 50
10 | O=C(O)c1ccccc1-c1ccccc1C(=O)Nc1ccc2c(c1)-c1ccccc1C2 | 4.2 | > 50 | > 50
11 | O=C(O)c1ccccc1-c1ccccc1C(=O)Nc1cccc2c1-c1ccccc1C2 | 8 | > 50 | > 50
12 | O=C(O)c1ccccc1-c1ccccc1C(=O)Nc1ccc2c(c1)Cc1cc(F)ccc1-2 | 3.8 | > 50 | > 50
13 | O=C(O)c1ccccc1-c1ccccc1C(=O)Nc1cc2c3ccccc3ccc2c2ccccc12 | 2.6 | – | > 50
14 | O=C(O)c1cc(Cl)ccc1-c1ccc(Cl)cc1C(=O)Nc1ccc2c(c1)Cc1ccccc1-2 | 3.3 | – | > 50
